In ChEMBL document CHEMBL1141285, “Antimicrobial compounds from the Australian desert plant Eremophila neglecta” (2007):
≈ marks a conversion by molar mass, not a printed value. Calls of active or inactive are those of the source. No cut-off for these calls is given here.

Experiments:
Staphylococcus aureus [1] = test: Antimicrobial activity against Staphylococcus aureus ATCC 29213 by broth microdilution method
Streptococcus pyogenes = test: Antimicrobial activity against Streptococcus pyogenes ATCC 10389 by broth microdilution method; type: functional
In short: (§1)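 Broth microdilution in brain heart infusion broth with 2% DMSO in the 2-fold serial dilutions (final 1% v/v), done in duplicate. Final inoculum 5 × 10^5 CFU/mL. Plates shaken 10 min, then incubated overnight at 37 °C with 5% CO2. MIC is the lowest concentration with no growth in both duplicate wells.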

Streptococcus pneumoniae = test: Antimicrobial activity against Streptococcus pneumoniae ATCC 49619 by broth microdilution method; type: functional
In short: as §1

Salmonella typhimurium = test: Antimicrobial activity against Salmonella Typhimurium ATCC 13311 at 621.5 uM by broth microdilution method; type: functional, organism-based; conditions: Salmonella enterica subsp. enterica serovar Typhimurium
Staphylococcus aureus [2] = test: Antimicrobial activity against Staphylococcus aureus ATCC 25923 by broth microdilution method; type: functional
In short: as §1, with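 “cation-adjusted MH II” for “brain heart infusion”, “duplicate. Bacteria grown on 5% sheep blood agar at 37 °C.” for “duplicate.”, “°C.” for “°C with 5% CO2.”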

Staphylococcus aureus [3] = test: Antimicrobial activity against Staphylococcus aureus ATCC 29213 by broth microdilution method; type: functional
In short: as §1, with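 “cation-adjusted MH II” for “brain heart infusion”, “duplicate. Bacteria grown on 5% sheep blood agar at 37 °C.” for “duplicate.”, “°C.” for “°C with 5% CO2.”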

Escherichia coli = test: Antimicrobial activity against Escherichia coli ATCC 25922 at 621.5 uM by broth microdilution method; type: functional, organism-based
Pseudomonas aeruginosa = test: Antimicrobial activity against Pseudomonas aeruginosa ATCC 27853 at 621.5 uM by broth microdilution method; type: functional, organism-based
Staphylococcus aureus [4] = test: Antimicrobial activity against Staphylococcus aureus ATCC 29213 at 621.5 uM by broth microdilution method; type: functional, organism-based

Compound | MIC (Staphylococcus aureus [1]) [µM] | MBC (Streptococcus pyogenes) [µM] | MIC (Streptococcus pyogenes) [µM] | MBC (Streptococcus pneumoniae) [µM] | MIC (Streptococcus pneumoniae) [µM] | Activity (Salmonella typhimurium) | MBC (Staphylococcus aureus [2]) [µM] | MIC (Staphylococcus aureus [2]) [µM] | MBC (Staphylococcus aureus [3]) [µM] | MIC (Staphylococcus aureus [3]) [µM] | Activity (Escherichia coli) | Activity (Pseudomonas aeruginosa) | Activity (Staphylococcus aureus [4])
CN[C@H](CC(C)C)C(=O)N[C@H]1C(=O)N[C@@H](CC(N)=O)C(=O)N[C@H]2C(=O)N[C@H]3C(=O)N[C@H](C(=O)N[C@H](C(=O)O)c4cc(O)cc(O)c4-c4cc3ccc4O)[C@H](O)c3ccc(c(Cl)c3)Oc3cc2cc(c3O[C@@H]2O[C@H](CO)[C@@H](O)[C@H](O)[C@H]2O[C@H]2C[C@](C)(N)[C@H](O)[C@H](C)O2)Oc2ccc(cc2Cl)[C@H]1O [VANCOMYCIN] | 0.7 (≈ 1.01 µg/mL) | – | – | – | – | – | – | – | – | – | – | – | –
CC(C)=CCCC1=COC2=C(C)C(=O)C(=O)c3c(C)ccc1c32 | – | 203 (≈ 62.6 µg/mL) | 102 (≈ 31.3 µg/mL) | 12.7 (≈ 3.92 µg/mL) | 6.5 (≈ 2 µg/mL) | inactive | 50.6 (≈ 15.6 µg/mL) | 25.3 (≈ 7.8 µg/mL) | 203 (≈ 62.6 µg/mL) | 25.3 (≈ 7.8 µg/mL) | inactive | inactive | –
CC(C)=CCC[C@H](C)[C@@H]1CC[C@@H](C)c2c(O)cc(C(=O)O)cc21 | – | 99 (≈ 31.3 µg/mL) | 24.7 (≈ 7.82 µg/mL) | 49.3 (≈ 15.6 µg/mL) | 24.7 (≈ 7.82 µg/mL) | inactive | 99 (≈ 31.3 µg/mL) | 49.3 (≈ 15.6 µg/mL) | 49.3 (≈ 15.6 µg/mL) | 49.3 (≈ 15.6 µg/mL) | inactive | inactive | –
CC(C)=CCC[C@H](C)[C@@H]1CC[C@@H](C)c2c(O)cc(CO)cc21 | – | 12.9 (≈ 3.9 µg/mL) | 12.9 (≈ 3.9 µg/mL) | 12.9 (≈ 3.9 µg/mL) | 12.9 (≈ 3.9 µg/mL) | inactive | 25.8 (≈ 7.8 µg/mL) | 25.8 (≈ 7.8 µg/mL) | 25.8 (≈ 7.8 µg/mL) | 25.8 (≈ 7.8 µg/mL) | inactive | inactive | –
GENTAMICIN | – | – | – | – | – | – | – | – | – | 1 | – | – | –
CC(=O)OCc1cc(O)c2c(c1)[C@H]([C@@H](C)CCC=C(C)C)C[C@H](OC(C)=O)[C@H]2C | – | – | – | – | – | – | – | – | – | – | – | – | inactive
